# Source: paper PMC4210426 (The Journal of General Physiology, 2014)
# Several values for one entry are separate records, joined by “and”; a condition that tells them apart may be missing. Identical values can stand only once. Like-named read-outs stand apart in the source and are kept apart here.
# What was measured:
# BK channels [1] = test: bbTBA block of BK channels; type: cell-based; details: assuming a zδ of 0.148 e assigned to the forward rate
# BK channels [2] = details: at 100 mV; ref Wilkens and Aldrich, 2006; cited from earlier work
# CNG channels = details: ref Fodor et al., 1997a,b; cited from earlier work
# [3] = molecular target: T1, Slo1-C430S-A313C channels (Mus musculus, UniProt Q08460, A378C/C495S); details: 1 mM MTSET, ref Zhou et al., 2011, cited from earlier work
# BK channels (mSlo1) [4] = molecular target: T2, BK channels (mSlo1) (Mus musculus, UniProt Q08460); type: cell-based
# How it was run: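 Oocyte inside-out patches at ∼22–25°C. Pipette (mM): 140 K-methanesulfonate, 20 KOH, 10 HEPES, 2 MgCl2, pH 7.0. Cytosolic Ca2+ buffered with 5 mM HEDTA (10 µM) or unbuffered (300 µM). Test compound equilibrated for 4 min at set holding potential/Ca2+ before G-V from brief test steps. Concentration series (at least four) used steps to 160 mV at −70 to 70 mV. Hill and allosteric-scheme fits.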
# BK channels (mSlo1) [5] = molecular target: T2, BK channels (mSlo1); test: NPo measurements at negative potentials in macropatches; type: cell-based
# [6] = molecular target: BK channel voltage sensors (mSlo1) (Mus musculus, UniProt Q08460); test: Gating current measurements in inside-out macropatches; type: cell-based; details: with 500 nM paxilline, 0 Ca^2+
# How it was run: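 Inside-out macropatches from oocytes, room temperature (∼22–25°C). Pipette solution (mM): 127 TEA-OH, 125 methanesulfonic acid, 2 MgCl2, 10 HEPES, pH 7.0. Internal solution (mM): 141 NMDG, 135 methanesulfonic acid, 10 HEPES, 5 EGTA, pH 7.0. Voltage commands filtered at 20 kHz. Gating currents filtered at 10 kHz and sampled at 100 kHz. P/5 subtraction of capacitive and leak currents from −80 mV holding.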
# BK channels (mSlo1) [7] = molecular target: T2, BK channels (mSlo1); test: Kinetics of onset of and recovery from paxilline inhibition of BK current; type: cell-based
# How it was run: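 Oocyte inside-out patches with fast perfusion, room temperature. BK availability monitored by brief steps to 160 mV. Onset came from wash-in of 100 nM test compound at −80 mV, 300 µM Ca2+, fitted with single exponentials. Block rate was measured over 5–2,000 nM at −80 and −100 mV, with step interval cut to 0.2 s at highest concentrations. Recovery followed a switch in equilibration voltage or washout. Kd was derived from kinetic rates.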
# [8] = molecular target: Slo1-A313C channels (unmodified, MTSET-, MTSEA- or MTSES-modified) (Mus musculus, UniProt Q08460, A378C/C495S); test: Paxilline block of Slo1-A313C currents before and after MTS modification; type: cell-based; details: 100 nM paxilline; for fractional block: 0 mV
# BK channels (Slo1) = BK channels (Slo1) (Mus musculus, UniProt Q08460); test: Paxilline inhibition of BK current in the presence of bbTBA or 2 M sucrose; type: cell-based
# [9] = molecular target: T1, Slo1-C430S-A313C channels; test: MTSET modification of A313C in closed BK channels, without and with paxilline; type: cell-based; details: 500 nM paxilline, −80 mV, 0 Ca^2+
# How it was run: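 Slo1-C430S-A313C channels in oocyte inside-out patches. 1 mM MTSET applied for 120 s at −80 mV holding in 0 Ca2+. Currents recorded with 300 µM Ca2+ before and after modification, with steps up to 200 mV. Separate control G-V sets were collected for modification without and with test compound.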
# [10] = cited from earlier work
# BK channel G311 mutant = details: ref Zhou et al., 2010; cited from earlier work
# [11] = tested on: pH-regulated Slo3 K^+ channel; details: cited from earlier work
# [12] = in 100 nM paxilline, 10 µM Ca^2+, holding potential 0 mV
# [13] = with 50 nM paxilline, all solutions 10 mM DTT, n = 7 patches
# T1 sequence (Q08460 whole entry A378C/C495S): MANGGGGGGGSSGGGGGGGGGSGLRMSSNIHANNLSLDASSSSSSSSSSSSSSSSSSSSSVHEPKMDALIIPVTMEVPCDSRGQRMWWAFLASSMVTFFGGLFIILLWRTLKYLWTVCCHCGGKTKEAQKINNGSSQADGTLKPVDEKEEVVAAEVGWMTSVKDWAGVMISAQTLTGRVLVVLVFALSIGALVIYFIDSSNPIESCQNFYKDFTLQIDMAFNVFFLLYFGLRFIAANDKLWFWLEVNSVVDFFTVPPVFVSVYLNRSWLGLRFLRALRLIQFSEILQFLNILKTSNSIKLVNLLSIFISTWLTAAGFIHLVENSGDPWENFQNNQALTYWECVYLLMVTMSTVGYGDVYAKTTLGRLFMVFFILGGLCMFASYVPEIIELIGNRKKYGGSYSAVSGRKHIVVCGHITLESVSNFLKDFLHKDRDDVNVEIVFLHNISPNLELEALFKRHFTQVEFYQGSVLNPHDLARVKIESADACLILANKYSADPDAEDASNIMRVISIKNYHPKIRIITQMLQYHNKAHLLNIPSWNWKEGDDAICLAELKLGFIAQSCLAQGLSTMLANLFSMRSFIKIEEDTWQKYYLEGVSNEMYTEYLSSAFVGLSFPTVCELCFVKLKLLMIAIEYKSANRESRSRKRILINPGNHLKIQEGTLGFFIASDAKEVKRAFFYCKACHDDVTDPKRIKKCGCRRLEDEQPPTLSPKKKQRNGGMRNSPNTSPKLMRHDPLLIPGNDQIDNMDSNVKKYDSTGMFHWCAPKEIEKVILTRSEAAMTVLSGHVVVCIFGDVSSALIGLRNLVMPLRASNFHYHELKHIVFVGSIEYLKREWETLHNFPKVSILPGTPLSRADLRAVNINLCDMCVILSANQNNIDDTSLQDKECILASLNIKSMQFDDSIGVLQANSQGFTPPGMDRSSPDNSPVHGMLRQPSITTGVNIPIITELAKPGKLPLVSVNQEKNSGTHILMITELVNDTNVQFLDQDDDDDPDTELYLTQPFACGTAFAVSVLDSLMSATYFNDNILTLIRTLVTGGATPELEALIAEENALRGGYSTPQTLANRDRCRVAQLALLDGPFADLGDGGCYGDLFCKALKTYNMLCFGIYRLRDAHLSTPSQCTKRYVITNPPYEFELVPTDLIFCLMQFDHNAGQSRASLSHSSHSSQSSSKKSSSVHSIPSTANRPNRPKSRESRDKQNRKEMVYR
# Chain of Slo1-A313C channels (unmodified, MTSET-, MTSEA- or MTSES-modified) (Q08460 whole entry A378C/C495S): as above
# Chain of BK channels (Slo1) (Q08460 whole entry): as the sequence (Q08460 whole entry A378C/C495S) above, with C378A, S495C counted along it
# T2 sequence (Q08460 whole entry): as the sequence (Q08460 whole entry A378C/C495S) above, with C378A, S495C counted along it
# Chain of BK channel voltage sensors (mSlo1) (Q08460 whole entry): as the sequence (Q08460 whole entry A378C/C495S) above, with C378A, S495C counted along it
structure (smiles),measurement,setting,value
"CCCC[N+](CCCC)(CCCC)Cc1ccc(C(=O)c2ccccc2)cc1 [bbTBA, N-(4-[benzoyl]benzyl)-N,N,N-tributylammonium]",0-voltage forward rate,BK channels [1],6.7e+07 M⁻¹ s⁻¹
same,forward rate of block,BK channels [2],1.2e+08 M⁻¹ s⁻¹
CCCCNc1ccc(C(=O)OCCN(C)C)cc1 [tetracaine],affinity for closed channels relative to open channels,CNG channels,"~1,000 fold"
"C[N+](C)(C)CCSS(C)(=O)=O.[Br-] [MTSET, [2-(trimethylammonium)ethyl] MTS bromide]",reduction in maximal conductance,[3]; closed BK channels,> 50%
same,time constant of modification of A313C of closed BK channels,[3],~23 s
CC(C)(O)[C@H]1O[C@H]2CC[C@@]3(C)[C@@](O)(CC[C@H]4Cc5c([nH]c6ccccc56)[C@@]43C)C2=CC1=O [paxilline],inhibition of current,"BK channels (mSlo1) [4]; 10 nM paxilline, 0 mV, 10 µM Ca^2+ (Po <0.02), 4 min",over half
same,inhibition of current,"BK channels (mSlo1) [4]; 100 nM paxilline, 0 mV, 10 µM Ca^2+ (Po <0.02), 4 min",essentially complete inhibition
same,inhibition of current,"BK channels (mSlo1) [4]; 100 nM paxilline, holding potential 80 mV, 300 µM Ca^2+, 1 min of application",almost no inhibition
same,IC50,"BK channels (mSlo1) [4]; IC50 (Hill fit), equilibration 0 mV, 300 µM Ca^2+ (Po ∼0.65)",0.0584 ± 0.0029 µM
same,IC50,"BK channels (mSlo1) [4]; IC50 (Hill fit), equilibration 40 mV, 300 µM Ca^2+ (Po ∼0.83)",0.47 ± 0.0949 µM
same,IC50,"BK channels (mSlo1) [4]; IC50 (Hill fit), equilibration 70 mV, 300 µM Ca^2+ (Po ∼0.89)",5.37 ± 1 µM
same,IC50,"BK channels (mSlo1) [4]; IC50 (Hill fit), equilibration −70 mV, 300 µM Ca^2+ (Po ∼0.1)",0.0117 ± 0.0019 µM
same,IC50,"BK channels (mSlo1) [4]; IC50 for paxilline, as maximal Po was approached",~10 µM
same,IC50,"BK channels (mSlo1) [4]; IC50 for paxilline, channels largely closed",~0.01 µM
same,reduction in the C-O equilibrium constant L(0),BK channels (mSlo1) [4]; binding of one paxilline molecule,> 500 fold
same,direct inhibition of the open state,BK channels (mSlo1) [4]; concentrations up to 10 µM,not directly inhibited
same,n,BK channels (mSlo1) [4]; fit of Scheme 1 (Eq. 1) to four equilibration conditions,1.09 ± 0.11
same,Vh of G-V curve,BK channels (mSlo1) [4]; [12],24.75 ± 0.13 mV
same,z of G-V curve,BK channels (mSlo1) [4]; [12],0.86 ± 0.01 e
same,affinity for closed conformation relative to open conformation,BK channels (mSlo1) [4]; model-dependent analysis (Scheme 1),> 500 fold and ~500 fold
same,difference between closed- and open-state affinity,"BK channels (mSlo1) [4]; model-independent analysis of IC50 vs state occupancy, and overall conclusion","~1,000 fold"
same,Vh of G-V curve,BK channels (mSlo1) [4]; [13],21.21 ± 1.85 mV
same,z of G-V curve,BK channels (mSlo1) [4]; [13],0.79 ± 0.07 e
same,normalized NPo,"BK channels (mSlo1) [5]; 100 nM paxilline, −80 mV, 300 µM Ca^2+",< 0.05
same,IC50,"BK channels (mSlo1) [5]; IC50 for reduction in normalized NPo, −80 mV, Hill fit with n = 1",0.0055 ± 0.0011 µM
same,inhibition at 0.1 µM,BK channels (mSlo1) [5]; read-out: inhibition of BK current (NPo),> 95%
same,Hill coefficient n,"BK channels (mSlo1) [5]; −80 mV, 10 or 300 µM Ca^2+, Hill fit of normalized NPo",0.85 ± 0.25
same,Vh of Qoff,[6],130.2 ± 9.1 mV
same,Vh of Qon,[6],131.4 ± 2.1 mV
same,z of Qoff,[6],0.56 ± 0.035 e
same,z of Qon,[6],0.54 ± 0.025 e
same,Kd,BK channels (mSlo1) [7],0.0129 µM
same,"τon, time constant of onset of inhibition by wash-in","BK channels (mSlo1) [7]; 100 nM paxilline, −80 mV, 300 µM Ca^2+, four patches, mean ± STD",26.3 ± 6.6 s
same,time constant of onset of inhibition after change in equilibration condition,"BK channels (mSlo1) [7]; constant 100 nM paxilline, 80 to −80 mV, 300 µM Ca^2+, four patches, mean ± STD",6.85 ± 1.79 s
same,difference in recovery time constant between 20 and 100 nM paxilline,"BK channels (mSlo1) [7]; recovery at 0 mV in the constant presence of paxilline, seven patches",1.6 fold
same,rate of inhibition of closed channels (slope of blocking rate vs [paxilline]),"BK channels (mSlo1) [7]; −80 and −100 mV, 300 µM Ca^2+, 5 to 2,000 nM paxilline",2e+06 M⁻¹ s⁻¹
same,mean time constant of recovery,BK channels (mSlo1) [7]; −80 mV,37.0 s
same,fractional block,"[8]; MTSEA-modified Slo1-A313C, 10 µM Ca^2+ (Po ∼0.48)",~0.5
same,inhibition relative to unmodified Slo1-A313C,[8]; MTSES-modified Slo1-A313C (Po ∼0.12),only slightly weaker
same,fractional block,"[8]; MTSET-modified Slo1-A313C, 10 µM Ca^2+ (Po ∼0.9)",< 0.1
same,block of Slo1-A313C current,[8]; unmodified A313C,strong block
same,reduction of current,"BK channels (Slo1); 100 nM paxilline alone for ∼40 s, 0 mV, 10 µM Ca^2+",~80%
same,reduction of the number of channels blocked by paxilline,"BK channels (Slo1); 100 nM paxilline applied together with 100 µM bbTBA, 0 mV, 10 µM Ca^2+",~50%
same,inhibition of BK current,"BK channels (Slo1); 100 nM paxilline with 2 M sucrose in the cytosolic solution, 300 µM Ca^2+",only a weak inhibition
same,effect on MTSET modification of A313C in closed channels,[9]; 1 mM MTSET for 120 s,no difference in modification with or without paxilline
same,inhibition of BK current during MTSET application,[9],completely inhibited
same,logP,[10],3.62
same,effect of G311 mutation on paxilline inhibition,BK channel G311 mutant,totally abolishes paxilline inhibition
same,sensitivity to paxilline inhibition,[11],resistant
OC[C@H]1O[C@@](CO)(O[C@H]2O[C@H](CO)[C@@H](O)[C@H](O)[C@H]2O)[C@@H](O)[C@@H]1O [sucrose],Vh of activation,"BK channels (Slo1); with 2 M sucrose, 300 µM Ca^2+, tail currents at −120 mV",−12.8 ± 3.3 mV
